In ChEMBL document CHEMBL1126156, “Multivariate analysis by the minimum spanning tree method of the structural determinants of diphenylethylenes and triphenylacrylonitriles implicated in estrogen receptor binding, protein kinase C activity, and MCF7 cell proliferation” (J Med Chem, 1992):

Tests used:
[1] = molecular target: T1, Protein kinase C, PKC; classical (Rattus norvegicus) (UniProt P05696+P68403+P63319); experiment: (§1) Percent stimulation or inhibition of protein kinase C with [Ca2+] for phosphatidylserine and diolein(PS+DO); type: protein assay; design: concentration or dose not given beside the values; conditions: values are per cent of control
In short: (§2)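 Type III (α) PKC purified from rat brain soluble fraction, assayed with calf thymus H1 histone, 0.1 mM Ca2+, 5 mM magnesium acetate, 10 μM [32P]ATP, 2 μg/mL phosphatidylserine plus 0.2 μg/mL diolein. Compounds mostly at 10⁻⁴ M; activity expressed as percent of control.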

[2] = molecular target: T1, Protein kinase C, PKC; classical (Rattus norvegicus); experiment: Percent stimulation or inhibition of protein kinase C with [Ca2+] for phosphatidylserine (PS); type: protein assay; conditions: values are per cent of control
In short: (§3)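 Purified type III (α) PKC from rat brain soluble fraction. Substrate calf thymus H1 histone with 0.1 mM Ca2+, 5 mM magnesium acetate, 10 μM [32P]ATP and 2 μg/mL phosphatidylserine, no diolein. Most compounds at 10⁻⁴ M, given as percent of control activity.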

MCF7S [3] = experiment: Agonistic activity in MCF-7 cell proliferation.; type: functional, Homo sapiens
In short: (§4)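 MCF-7 cells grown in phenol red-free medium with 5% dextran-coated charcoal-treated serum, tested 10 pM to 1 μM. DNA content read after growth. Agonism expressed relative to the maximum response with E2 (=100%), whatever the concentration. EC50 (50% of maximum response) taken from two separate experiments.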

MCF7S [4] = experiment: Cytostatic activity against MCF-7 cell proliferation.; type: functional, Homo sapiens; design: concentration or dose not given beside the values
In short: (§5)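 MCF-7 cells in phenol red-free charcoal-treated medium given 10⁻⁶ M E2 plus test compound (3–10 μM), 6 days of growth. DNA expressed as percent of E2-treated cells. IC30 is the concentration giving 30% inhibition. Percent inhibition taken at 10⁻⁵ M, or at 10⁻⁶ M in a second series. Means of two experiments.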

[5] = molecular target: T1, Protein kinase C, PKC; classical (Rattus norvegicus); experiment: as §1; type: protein assay; in short: as §2
Rattus norvegicus [6] = organism: Rattus norvegicus; experiment: Percent stimulation or inhibition of protein kinase C III activity for protamine sulfate in the presence of EGTA.; design: concentration or dose not given beside the values; conditions: values are per cent of control
In short: (§6)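 Rat brain type III (α) PKC, purified, with protamine sulfate as substrate and 0.5 mM EGTA in place of Ca2+, phosphatidylserine and diolein; 5 mM magnesium acetate, 10 μM [32P]ATP. Most compounds at 10⁻⁴ M; percent of control activity.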

Rattus norvegicus [7] = organism: Rattus norvegicus; experiment: Percent stimulation or inhibition of protein kinase C with EGTA for protamine sulfate; conditions: concentration not given here; in short: as §6
MCF7S [8] = experiment: Cytostatic activity against MCF-7 cell proliferation; type: functional, Homo sapiens
In short: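 MCF7 (ER-positive) human breast cancer cells grown in 24-well plates in phenol red-free medium with 5% dextran-coated charcoal, with 10⁻⁶ M E₂ added. Cells exposed to compound for 6 days, then DNA measured and expressed as percent of E₂-alone DNA. Triplicate wells per experiment; values are means of two experiments.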

[9] = molecular target: T1, Protein kinase C, PKC; classical (Rattus norvegicus); experiment: The percent stimulation or inhibition of protein kinase C III activity was determined for phosphatidylserine (PS) and diolein(PS+DO) in the presence of [Ca2+]; type: protein assay; design: concentration or dose not given beside the values; conditions: values are per cent of control; in short: as §2
[10] = molecular target: T1, Protein kinase C, PKC; classical (Rattus norvegicus); experiment: Percent stimulation or inhibition of protein kinase C III activity for phosphatidylserine (PS) in the presence of [Ca2+].; type: protein assay; design: concentration or dose not given beside the values; conditions: values are per cent of control; in short: as §3
[11] = molecular target: Estrogen receptor (Bos taurus) (UniProt Q9XSB5+P49884); experiment: Relative binding affinity for calf uterus estrogen receptor after 2 hr at 0 degree C; type: protein assay
In short: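 Calf uterus cytosol ER incubated 2 h at 0 °C with [6,7-3H]-17β-estradiol and competitor. RBA given relative to estradiol (=100%), mean of at least four determinations.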

MCF7S [12] = experiment: Agonist activity against MCF-7 cell proliferation; type: functional, cell-based; conditions: Homo sapiens; in short: as §4
MCF7S [13] = experiment: (§7) Antagonist activity against MCF-7 cell proliferation; type: functional, Homo sapiens
In short: (§8)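 Phenol red-free MCF-7 cultures with 5% dextran-coated charcoal-treated serum, stimulated by 0.1 nM E2. Proliferation read as DNA content after 8 days relative to E2 alone. Percent antagonism is the inhibition at 10⁻⁶ M test compound versus 10⁻¹⁰ M E2. IC50 (50% of maximum response) from two separate experiments.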

BT-20 [14] = experiment: (§9) Cytotoxic effect on ER-negative BT20 cell proliferation; type: functional, Homo sapiens; design: concentration or dose not given beside the values
In short: (§10)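 ER-negative BT20 cells, no E2, test compound at 3–10 μM for 6 days. DNA read as percent of untreated control. IC30 is the concentration inhibiting growth by 30%; percent inhibition taken at 10⁻⁵ M. Means of two experiments, triplicate wells.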

MCF7S [15] = experiment: Cytotoxic effect on MCF-7 cell proliferation; type: functional; conditions: Homo sapiens; in short: as §5
MCF7S [16] = experiment: as §7; type: functional, cell-based; conditions: Homo sapiens; in short: as §8
BT-20 [17] = experiment: as §9; type: functional; conditions: Homo sapiens; in short: as §10

| SMILES | residual activity [1] | residual activity [2] | Agonism (MCF7S [3]) | Inhibition (MCF7S [4]) | residual activity ([5]; values are per cent of control) | residual activity (Rattus norvegicus [6]) | inhibition ([5]; concentration not given here) | inhibition (Rattus norvegicus [7]) | Inhibition (MCF7S [8]) | residual activity [9] | residual activity [10] | RBA [11] | EC50 (MCF7S [12]) | Antagonism (MCF7S [13]) | Inhibition (BT-20 [14]) | IC30 (MCF7S [15]) | IC50 (MCF7S [16]) | IC30 (BT-20 [17]) |
| --- | --- | --- | --- | --- | --- | --- | --- | --- | --- | --- | --- | --- | --- | --- | --- | --- | --- | --- |
| Cc1ccc(/C(=C(\C#N)c2ccc(O)cc2)c2ccc(O)cc2)cc1 | 68% | 88% | 73% | 54% | 68% |  |  |  |  |  |  |  |  |  |  |  |  |  |
| CN(C)c1ccc(C(=C(C#N)c2ccccc2)c2ccc(N(C)C)cc2)cc1 |  |  | 85% | 48% |  | 88% | 57% | 88% |  |  |  |  |  |  |  |  |  |  |
| CC/C(=C(/c1ccc(O)cc1)c1ccc(OCCN(C)C)cc1)c1ccccc1 |  |  | 61% |  |  | 100% |  |  | 74% | 14% | 32% |  |  |  |  |  |  |  |
| CC(C)N(CCOc1ccc(C(=C(C#N)c2ccccc2)c2ccc(OCCN(C(C)C)C(C)C)cc2)cc1)C(C)C |  |  | 29% | 97% |  | 85% |  |  |  | 8% | 18% | 0.03% | 0.00084 µM | 79% | 89% | 2.7 µM | 0.325 µM | 3.2 µM |
| CC(C)CCOc1ccc(C(=C(C#N)c2ccccc2)c2ccc(OCCC(C)C)cc2)cc1 |  |  | 0% | 3% |  | 78% |  |  |  | 86% | 118% |  | > 1 µM | 0% | 37% | > 10 µM | > 1 µM | 9 µM |
| CCN(CC)CCOc1ccc(C(C#N)=C(c2ccc(O)cc2)c2ccc(O)cc2)cc1 |  |  | 45% | 68% |  | 105% |  |  |  | 0% | 7% |  | 0.0008 µM | 50% | 50% | 6 µM | 0.2 µM | 3 µM |
